TRPC4 act: opens the mouse TRPC4 cation channel; 310,000 compounds, 0.49% hits; B-score at 10 µM; AID 2237; Q9QUQ5; HEK293 TRPC4beta/mu-opioid, Fluo4 calcium fluorescence; stronger effect = higher value;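 active means B-score above 5 SD of library B-scores, and initial fluorescence ratio not above library mean plus 5 SD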;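 further: positive B-score marks a calcium rise read as TRPC4 activation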
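Assay system – TRPC4beta and mu-opioid receptor HEK293 stable cells · Measured by – Fluo4 fluorescence, kinetic · Schedule – dye loading 45 min room temperature, 110 s kinetic read · Read-out – B-scored integrated calcium fluorescence ratio · Controls – buffer and maximal DAMGO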
TRPC6 inh: inhibitors of mouse TRPC6 channel; Q61143; HEK293-TRPC6, membrane potential dye, ACh-evoked depolarization; stronger effect = lower value; B-score at 10 µM; 310,000 compounds, 1.1% hits; AID 2553;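 active means B-score under library mean minus 3 SD, initial fluorescence not abnormally high, positive integrated signal ratio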;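 further: B-score derived from integrated fluorescence ratio over the kinetic read; more negative B-score means stronger inhibition of depolarization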
Target sequence (Q61143 whole entry, looked up): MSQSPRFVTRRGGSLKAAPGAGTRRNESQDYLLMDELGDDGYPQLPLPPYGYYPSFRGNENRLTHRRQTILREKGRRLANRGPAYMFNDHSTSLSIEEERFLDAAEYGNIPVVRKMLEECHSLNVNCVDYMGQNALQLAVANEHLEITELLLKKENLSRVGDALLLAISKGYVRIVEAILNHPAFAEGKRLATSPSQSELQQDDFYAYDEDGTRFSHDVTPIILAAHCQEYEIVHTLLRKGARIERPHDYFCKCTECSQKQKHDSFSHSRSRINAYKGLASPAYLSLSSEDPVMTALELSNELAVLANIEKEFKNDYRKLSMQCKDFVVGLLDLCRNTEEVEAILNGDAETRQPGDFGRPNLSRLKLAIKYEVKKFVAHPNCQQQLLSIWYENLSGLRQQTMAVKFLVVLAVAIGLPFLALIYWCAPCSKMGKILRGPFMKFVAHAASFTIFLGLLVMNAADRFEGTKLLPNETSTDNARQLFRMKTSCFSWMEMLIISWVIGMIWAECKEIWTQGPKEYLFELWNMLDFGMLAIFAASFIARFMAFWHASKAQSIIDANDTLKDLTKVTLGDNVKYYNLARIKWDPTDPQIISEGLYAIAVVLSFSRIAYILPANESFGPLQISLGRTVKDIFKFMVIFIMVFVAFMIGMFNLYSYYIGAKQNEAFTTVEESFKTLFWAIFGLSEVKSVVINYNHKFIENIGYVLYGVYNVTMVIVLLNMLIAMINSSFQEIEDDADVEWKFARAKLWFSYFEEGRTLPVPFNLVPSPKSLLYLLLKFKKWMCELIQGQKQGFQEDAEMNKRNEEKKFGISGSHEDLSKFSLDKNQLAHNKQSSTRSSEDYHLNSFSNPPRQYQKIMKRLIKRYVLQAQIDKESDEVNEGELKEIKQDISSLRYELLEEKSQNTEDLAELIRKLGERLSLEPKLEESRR
TRPC4 block: blocks the mouse TRPC4 cation channel | B-score at 10 µM | HEK293 TRPC4beta/mu-opioid, DAMGO-evoked Fluo4 calcium flux; stronger effect = lower value | 300,000 compounds, 0.39% hits | AID 2247 | Q9QUQ5;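 active means B-score over 3 SD under the library average, no early fluorescence shift, positive overall ratio signal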
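Assay system: TRPC4beta/mu-opioid receptor HEK293 cell line; compound dosing: single concentration per test compound; detection: Fluo4 Ca2+ flux fluorescence; evaluation: per-well B score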
Kir21 block: inhibitors of mouse Kir2.1 inward-rectifier potassium channel; B-score at 10 µM; 310,000 compounds, 0.85% hits; HEK293-Kir2.1, FluxOR thallium flux fluorescence; stronger effect = lower value; AID 1672;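 active means fluorescence ratio B-score at or below minus 3 SD of library scores, with starting-brightness B-score within 2 SD, cut at about -4.2 in these data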;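 further: channel flux triggered by added potassium and thallium sulfate stimulus; B-score of peak minus minimum fluorescence over baseline after thallium stimulus; more negative B-score means stronger Kir2.1 block with less thallium influx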
TRPC4 potent: TRPC4 (mouse) allosteric potentiation; Q9QUQ5; HEK293 TRPC4beta/mu-opioid, DAMGO EC20, Fluo-4 Ca2+ flux; stronger effect = higher value; B-score at 10 µM; 310,000 compounds, 0.42% hits; AID 2227;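 active means B-score of calcium response area above 5 SD of library B-scores, with initial fluorescence ratio within 5 SD of library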
TRPC6 act: activates the mouse TRPC6 cation channel; 310,000 compounds, 0.13% hits; Q61143; B-score at 10 µM; HEK293-TRPC6 membrane potential dye fluorescence; stronger effect = higher value;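 active means B-score of the integrated fluorescence ratio above library mean plus 3 SD, and starting fluorescence ratio within library mean plus 5 SD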;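 further: higher score means more depolarization so channel activation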
hERG inh: blocks human hERG, in counter-screen for Kir2.1 inhibitors; 320 compounds, 20% hits; shares compounds with Kir21 block; inhibition, % at 10 µM; hERG-expressing cells, thallium flux;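 further: host cells are CHO cells stably expressing hERG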
KCNK9 spec: selectivity of Kir2.1 inhibitors: effect on human KCNK9; shares compounds with Kir21 block; KCNK9-expressing cells, ion flux inhibition; inhibition, % at 10 µM; 320 compounds, 5% hits; AID 2329
Kir21 ephys inh: mouse Kir2.1 inward rectifier channel inhibition; 320 compounds, 71% hits; Kir2.1 cells, automated patch-clamp current inhibition; AID 463252; shares compounds with Kir21 block; inhibition, % at 25 µM
TRPC4 sel inh 2: mouse TRPC4 off-target activity of TRPC6 inhibitors, second screen; AID 2776; 920 compounds, 42% hits; shares compounds with TRPC6 inh; HEK293 TRPC4/MOR, membrane potential dye fluorescence; channel activated by saturating DAMGO dose; inhibition, % at 10 µM;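 active means compounds whose fluorescence signal differed from control wells by over 3 SD, either direction, in both duplicate plates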
TRPC4 spec: selectivity of TRPC6 inhibitors: effect on mouse TRPC4; 920 compounds, 61% hits; activity change, negative = inhibition, % at 10 µM; shares compounds with TRPC6 inh; HEK293 TRPC4/mu-opioid, membrane potential fluorescence; AID 2777;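 active means rise or fall in signal beyond 3 SD of buffer-only wells in both replicate plates, either sign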;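 further: integrated kinetic ratio of fluorescence range over baseline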
HEK293 MPD ctr 2-1: second check of TRPC6 inhibitor effects in parental HEK293 cells. shares compounds with TRPC6 inh. parental HEK293 membrane potential dye fluorescence; maximal acetylcholine challenge after compound addition. signal change vs control, % at 10 µM. 920 compounds, 31% hits;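 active means membrane potential signal moving either way by over 3 SD of the maximum-effect control, in both duplicate plates, meaning non-specific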
HEK293 MPD ctr-1: counter-screen for TRPC6 inhibitors: effect in parental HEK293 cells; shares compounds with TRPC6 inh; parental HEK293 membrane potential dye fluorescence; membrane potential signal change, % at 10 µM; 920 compounds, 60% hits;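 active means membrane potential signal shifting up or down by more than 3 SD of buffer-only wells, on both duplicate plates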
HEK293 MPD ctr-2: checks TRPC6 modulator effects in parental HEK293 cells; shares compounds with TRPC6 inh; membrane potential dye fluorescence; membrane potential signal change, % at 10 µM; 2,400 compounds, 51% hits; AID 488924;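 active means membrane potential signal moves up or down beyond 5 SD from buffer-only wells, on both duplicate plates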
HEK293 MPD ctr 2-2: second counter-screen for TRPC6 modulators: effect in parental HEK293 cells | shares compounds with TRPC6 inh | membrane potential dye fluorescence; after compound, maximal acetylcholine stimulation | inhibition, % at 10 µM | 2,400 compounds, 14% hits | AID 488926;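 active means membrane potential signal drops by more than 5 SD from the mean control signal, in both duplicate plates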
TRPC4/MOR mod: selectivity of TRPC6 modulators against mouse TRPC4; 2,400 compounds, 69% hits; AID 488927; percent change from control (negative = decrease, positive = increase), % at 10 µM; HEK293 TRPC4/mu-opioid, membrane potential fluorescence; shares compounds with TRPC6 inh;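 active means membrane potential signal moved up or down beyond 5 SD of buffer control wells, in both duplicate plates, actives on both sides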
TRPC4 ctr inh 2: second selectivity test of TRPC6 modulators against mouse TRPC4; AID 488928; 2,400 compounds, 55% hits; HEK293 TRPC4/mu-opioid, membrane potential dye fluorescence; stimulated with maximal-effect DAMGO; shares compounds with TRPC6 inh; inhibition, % at 10 µM;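 active means drop in membrane potential signal beyond 5 SD of the control wells in both duplicate plates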;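 further: TRPC4 counter screen for TRPC6 hits run under conditions tuned for TRPC6 not TRPC4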
TRPC6 block conf: mouse TRPC6 inhibitor confirmation; AID 488960; shares compounds with TRPC6 inh; HEK293-TRPC6, membrane potential dye, ACh-evoked depolarization; 3,300 compounds, 43% hits; inhibition, % at 10 µM;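 active means fluorescence ratio falls more than 5 SD below the full-stimulation control mean, in both duplicate runs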;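 further: integrated fluorescence ratio of peak minus minimum over baseline after agonist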
TRPC6 act conf: mouse TRPC6 activator confirmation; HEK293-TRPC6 membrane potential dye fluorescence, FDSS; activation, % at 10 µM; 2,800 compounds, 11% hits; shares compounds with TRPC6 inh;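 active means ratio signal rise beyond 5 SD above unstimulated control wells' mean, seen in both duplicate runs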
Hits are given with their value. Rows were chosen to be rich in hits. Some 2.9% of all compounds tested hit in one or more screens of this group. Unless noted, how the calls were made is not given here.

What do the screens show for `COC(=O)c1ccc(NC(=O)c2cccc(NC(=O)c3ccccc3)c2)cc1`?
TRPC4 act: inactive; TRPC6 inh: inactive; TRPC4 block: inactive; Kir21 block: inactive; TRPC4 potent: inactive; TRPC6 act: inactive

How did c1ccc(CNc2c3ccccc3nc3ccccc23)cc1 do in these assays?
TRPC4 act: inactive; TRPC6 inh: -7.78; TRPC4 block: -7; Kir21 block: -8.29; TRPC4 potent: inactive; TRPC6 act: inactive; hERG inh: 70.0%; KCNK9 spec: inactive; Kir21 ephys inh: 15.5%; TRPC4 sel inh 2: 59.5%; TRPC4 spec: -23.2%; HEK293 MPD ctr 2-1: 45.0%; HEK293 MPD ctr-1: -449.5%; TRPC6 block conf: inactive; TRPC6 act conf: inactive

What do the screens show for `Clc1cccc(CN2CCSCC2)c1Cl`?
TRPC4 act: inactive; TRPC6 inh: inactive; TRPC4 block: inactive; Kir21 block: inactive; TRPC4 potent: inactive; TRPC6 act: inactive

Results for CCCCCCCn1c(=N)n(CC(O)c2ccco2)c2ccccc21 (stereo unspecified) ?
TRPC4 act: inactive; TRPC6 inh: -5.38; TRPC4 block: inactive; Kir21 block: -5.91; TRPC4 potent: inactive; TRPC6 act: inactive; hERG inh: 70.0%; KCNK9 spec: inactive; Kir21 ephys inh: inactive; HEK293 MPD ctr-2: 235.0%; HEK293 MPD ctr 2-2: inactive; TRPC4/MOR mod: 44.5%; TRPC4 ctr inh 2: 93.0%; TRPC6 block conf: 70.0%

What do the screens show for `O=C(Nc1ccncc1)Nc1cccc(F)c1`?
TRPC4 act: inactive; TRPC6 inh: inactive; TRPC4 block: inactive; Kir21 block: inactive; TRPC4 potent: inactive; TRPC6 act: inactive

How did O=C(CN1CCN(C(=O)C2CCCO2)CC1)Nc1cc(C(F)(F)F)ccc1Cl (stereo unspecified) do in these assays?
TRPC4 act: inactive; TRPC6 inh: inactive; TRPC4 block: inactive; Kir21 block: inactive; TRPC4 potent: inactive; TRPC6 act: inactive

How did CCCCCCCn1c(=N)n(CC(=O)c2ccco2)c2ccccc21 do in these assays?
TRPC4 act: inactive; TRPC6 inh: -5.33; TRPC4 block: inactive; Kir21 block: -10.2; TRPC4 potent: inactive; TRPC6 act: inactive; hERG inh: 67.0%; KCNK9 spec: inactive; Kir21 ephys inh: 6.9%; HEK293 MPD ctr-2: 93.5%; HEK293 MPD ctr 2-2: inactive; TRPC4/MOR mod: 16.0%; TRPC4 ctr inh 2: 77.5%; TRPC6 block conf: 57.5%; TRPC6 act conf: inactive

How did COc1ccccc1CNCc1ccc(OC)c2ccccc12 do in these assays?
TRPC4 act: inactive; TRPC6 inh: -6.15; TRPC4 block: -7; Kir21 block: -8.14; TRPC4 potent: inactive; TRPC6 act: inactive; hERG inh: inactive; KCNK9 spec: inactive; Kir21 ephys inh: 42.3%; HEK293 MPD ctr-2: 265.0%; HEK293 MPD ctr 2-2: inactive; TRPC4/MOR mod: 64.0%; TRPC4 ctr inh 2: 70.0%; TRPC6 block conf: 52.0%

What do the screens show for `N#Cc1c(NC(=O)c2cnn3cccnc23)sc2c1CCCC2`?
TRPC4 act: inactive; TRPC6 inh: inactive; TRPC4 block: inactive; Kir21 block: inactive; TRPC4 potent: inactive; TRPC6 act: inactive

What do the screens show for `Cc1ccc(CSCC(=O)NCc2ccco2)cc1`?
TRPC4 act: inactive; TRPC6 inh: inactive; TRPC4 block: inactive; Kir21 block: inactive; TRPC4 potent: inactive; TRPC6 act: inactive

Results for Cc1cc(C)c2nc(N(CCCN(C)C)C(=O)c3ccc4c(c3)OCCO4)sc2c1 ?
TRPC4 act: inactive; TRPC6 inh: -8.24; TRPC4 block: inactive; Kir21 block: -6.43; TRPC4 potent: inactive; TRPC6 act: inactive; hERG inh: 66.0%; KCNK9 spec: inactive; Kir21 ephys inh: inactive; TRPC4 sel inh 2: inactive; TRPC4 spec: inactive; HEK293 MPD ctr 2-1: inactive; HEK293 MPD ctr-1: 0.4%; TRPC6 block conf: inactive; TRPC6 act conf: inactive

How did Cc1ccc(Nc2cc(C)nc3c(C)cccc23)cc1 do in these assays?
TRPC4 act: inactive; TRPC6 inh: -6.8; TRPC4 block: -7; Kir21 block: -8.7; TRPC4 potent: inactive; TRPC6 act: inactive; hERG inh: inactive; KCNK9 spec: inactive; Kir21 ephys inh: 61.4%; TRPC4 sel inh 2: 20.5%; TRPC4 spec: inactive; HEK293 MPD ctr 2-1: 22.0%; HEK293 MPD ctr-1: -196.5%; TRPC6 block conf: 98.0%; TRPC6 act conf: inactive
